Experimental data pooled from the literature.
≈ marks a conversion by molar mass, not a printed value.

| Compound | tested on | assay | test system | conditions | measurement | value |
| --- | --- | --- | --- | --- | --- | --- |
| OC1(c2ccccc2)CCN(c2nc(-c3ccccn3)nc3ccccc23)C1 (stereo not shown) | Trypanosoma cruzi | parasite growth, imaging | U2OS | intracellular, amastigote | IC50 | 3.51 µM |
| COc1ccc(NC(=O)c2c(Nc3ccccc3)sc(C(=O)NN=Cc3ccc(C)cc3)c2NC(C)=O)cc1 | HepG2 | cell growth or viability, SRB |  | 1 nM, 48 h | viability | 100% |
| CCOC(=O)c1ccc(-n2c(C)cc(C)c(C#N)c2=O)cc1 | HepG2 | cell growth or viability, MTT |  | 3.125 µM, 24 h | viability | 100% |
| COc1ccc(NC(=O)c2c(Nc3ccccc3)sc(C#N)c2NC(=O)CNc2ccccc2)cc1 | HepG2 | cell growth or viability, SRB |  | 1 µM, 48 h | viability | 88.6% |
| Oc1ccc(-c2nc(N3CCC(c4ccccn4)C3)c3ccccc3n2)cc1 (stereo not shown) | Trypanosoma cruzi | parasite growth, imaging | U2OS | intracellular, amastigote | IC50 | 1.13 µM |
| CCOC(=O)c1ccc(-n2c(C)cc(/C=C/c3ccc(OCC)cc3)c(C#N)c2=O)cc1 | HepG2 | cell growth or viability, MTT |  | 25 µM, 24 h | viability | 72% |
| Cc1ccc(CNC(=O)c2cc(-c3ccccc3)sc2N)cc1 | Mycobacterium tuberculosis | microbial growth, resazurin | H37RV |  | MIC | > 300 µM |
| COc1ccc(NCC(=O)Nc2c(C#N)sc(Nc3ccccc3)c2C(=O)Nc2ccc(OC)cc2)cc1 | HepG2 | cell growth or viability, SRB |  | 10 nM, 48 h | viability | 91.1% |
| Cn1nccc1-c1nc(N2CCC(c3ccccn3)C2)c2ccccc2n1 (stereo not shown) | Trypanosoma cruzi | parasite growth, imaging | U2OS | intracellular, amastigote | IC50 | 16.4 µM |
| COc1ccc(NC(=O)c2c(Nc3ccccc3)sc(C#N)c2NC(=O)CNc2ccc(Cl)cc2)cc1 | HepG2 | cell growth or viability, SRB |  | 10 nM, 48 h | viability | 86.1% |
| Cc1ccc(CNC(=O)c2c(N)sc3c2CCCC3)cc1 | Mycobacterium tuberculosis | microbial growth, resazurin | H37RV |  | MIC | 333 µM (≈ 100 µg/mL) |
| COc1ccc(NC(=O)c2c(Nc3ccccc3)sc(C#N)c2NC(=O)CNc2ccccc2Cl)cc1 | HepG2 | cell growth or viability, SRB |  | 10 nM, 48 h | viability | 88.3% |
| CCOC(=O)c1c(NC(=O)c2c(F)c(F)c(F)c(F)c2F)sc2c1CCCC2 | Mycobacterium tuberculosis | microbial growth, resazurin | H37RV |  | MIC | < 50 µM |
| N#Cc1ccccc1-c1nc(N2CCC(c3ccccn3)C2)c2ccccc2n1 (stereo not shown) | Trypanosoma cruzi | parasite growth, imaging | U2OS | intracellular, amastigote | IC50 | 5.86 µM |
| CCCCNC(=O)c1c(N)sc2c1CCN(CC)C2 | Mycobacterium tuberculosis | microbial growth, resazurin | H37RV | 7 days | MIC | > 300 µM |
| CCOC(=O)c1ccc(-n2c(C)cc(/C=C/c3ccc(OC)cc3)c(C#N)c2=O)cc1 | HepG2 | cell growth or viability, MTT |  | 6.25 µM, 24 h | viability | 96% |
